Measured values reported in ChEMBL document CHEMBL1151702, “Using an aryl phenanthroimidazole moiety as a conjugated flexible intercalator to improve the hybridization efficiency of a triplex-forming oligonucleotide” (Bioorg Med Chem, 2008).

What was measured:
Format in all cases: nucleic-acid assay
Nucleic Acid [1] = assay: Binding affinity to synthetic oligonucleotide ON18 at 1.0 uM at pH 6.0 by thermal denaturation study
In short: (§1)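 Duplex melting: complementary strands at 1.0 µM each in 20 mM sodium cacodylate, 100 mM NaCl, 10 mM MgCl₂, at the pH of the line. Annealed at 80 °C for 5 min, then cooled to 5 °C and held 30 min. UV absorbance read at 260 nm with heating at 1.0 °C/min; Tm is the maximum of the first-derivative curve.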

Nucleic Acid [2] = assay: Binding affinity to synthetic double stranded DNA D1 at 1.5 uM at pH 7.2 by thermal denaturation study
In short: (§2)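 Parallel triplex melting: target duplex assembled from strands at 1.0 µM each, TFO third strand added at 1.5 µM. Buffer 20 mM sodium cacodylate, 100 mM NaCl, 10 mM MgCl₂, at the pH of the line. Samples heated to 80 °C for 5 min, cooled to 5 °C and held 30 min. Absorbance read at 260 nm while heating at 1.0 °C/min; Tm taken as the first-derivative maximum.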

Nucleic Acid [3] = assay: Binding affinity to synthetic double stranded DNA D1 at 1.5 uM at pH 6.0 by thermal denaturation study; in short: as §2
Nucleic Acid [4] = assay: Binding affinity to synthetic oligonucleotide ON19 at 1.0 uM at pH 6.0 by thermal denaturation study; in short: as §1
Nucleic Acid [5] = assay: Binding affinity to synthetic oligonucleotide ON19 at 1.0 uM at pH 7.2 by thermal denaturation study; in short: as §1
Nucleic Acid [6] = assay: Binding affinity to synthetic oligonucleotide ON20 at 1.0 uM at pH 7.0 by thermal denaturation study
In short: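 DNA/RNA antiparallel duplex: each strand at 1.0 µM in 10 mM sodium phosphate, 140 mM NaCl, 1 mM EDTA, pH 7.0. Heated to 80 °C for 5 min, cooled to 5 °C and held 30 min. Absorbance followed at 260 nm during a 1.0 °C/min temperature ramp; Tm is the first-derivative maximum.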

Tm (Nucleic Acid [1]) [°C] | Tm (Nucleic Acid [2]) [°C] | Tm (Nucleic Acid [3]) [°C] | Tm (Nucleic Acid [4]) [°C] | Tm (Nucleic Acid [5]) [°C] | Tm (Nucleic Acid [6]) [°C] | Compound
31.5 | 20 | 43.5 | 54 | 54 | 55.5 | Cc1cn([C@H]2C[C@H](OP(=O)(O)OC[C@H]3O[C@@H](n4cc(C)c(=O)[nH]c4=O)C[C@@H]3OP(=O)(O)OC[C@H]3O[C@@H](n4cc(C)c(=O)[nH]c4=O)C[C@@H]3OP(=O)(O)OC[C@H]3O[C@@H](n4ccc(N)nc4=O)C[C@@H]3OP(=O)(O)OC[C@H]3O[C@@H](n4cc(C)c(=O)[nH]c4=O)C[C@@H]3OP(=O)(O)OC[C@H]3O[C@@H](n4cc(C)c(=O)[nH]c4=O)C[C@@H]3OP(=O)(O)OC[C@H]3O[C@@H](n4cc(C)c(=O)[nH]c4=O)C[C@@H]3O[PH](O)(O)OC[C@H]3O[C@@H](n4cc(C)c(=O)[nH]c4=O)C[C@@H]3OP(=O)(O)OC[C@H]3O[C@@H](n4cc(C)c(=O)[nH]c4=O)C[C@@H]3OP(=O)(O)OC[C@H]3O[C@@H](n4cc(C)c(=O)[nH]c4=O)C[C@@H]3OP(=O)(O)O[C@H](CO)CCOc3ccc(-c4nc5c6ccccc6c6ccccc6c5[nH]4)cc3)[C@@H](COP(=O)(O)O[C@H]3C[C@H](n4ccc(N)nc4=O)O[C@@H]3COP(=O)(O)O[C@H]3C[C@H](n4ccc(N)nc4=O)O[C@@H]3COP(=O)(O)O[C@H]3C[C@H](n4ccc(N)nc4=O)O[C@@H]3COP(=O)(O)O[C@H]3C[C@H](n4ccc(N)nc4=O)O[C@@H]3CO)O2)c(=O)[nH]c1=O
34 | 20.5 | 46 | 56.5 | 56.5 | 59 | Cc1cn([C@H]2C[C@H](OP(=O)(O)OC[C@H]3O[C@@H](n4cc(C)c(=O)[nH]c4=O)C[C@@H]3OP(=O)(O)OC[C@H]3O[C@@H](n4cc(C)c(=O)[nH]c4=O)C[C@@H]3OP(=O)(O)OC[C@H]3O[C@@H](n4ccc(N)nc4=O)C[C@@H]3OP(=O)(O)OC[C@H]3O[C@@H](n4cc(C)c(=O)[nH]c4=O)C[C@@H]3OP(=O)(O)OC[C@H]3O[C@@H](n4cc(C)c(=O)[nH]c4=O)C[C@@H]3OP(=O)(O)OC[C@H]3O[C@@H](n4cc(C)c(=O)[nH]c4=O)C[C@@H]3O[PH](O)(O)OC[C@H]3O[C@@H](n4cc(C)c(=O)[nH]c4=O)C[C@@H]3OP(=O)(O)OC[C@H]3O[C@@H](n4cc(C)c(=O)[nH]c4=O)C[C@@H]3OP(=O)(O)OC[C@H]3O[C@@H](n4cc(C)c(=O)[nH]c4=O)C[C@@H]3O)[C@@H](COP(=O)(O)O[C@H]3C[C@H](n4ccc(N)nc4=O)O[C@@H]3COP(=O)(O)O[C@H]3C[C@H](n4ccc(N)nc4=O)O[C@@H]3COP(=O)(O)O[C@H]3C[C@H](n4ccc(N)nc4=O)O[C@@H]3COP(=O)(O)O[C@H]3C[C@H](n4ccc(N)nc4=O)O[C@@H]3COP(=O)(O)O[C@H](CO)CCOc3ccc(-c4nc5c6ccccc6c6ccccc6c5[nH]4)cc3)O2)c(=O)[nH]c1=O
23 | 18.5 | 35.5 | 46 | 46 | 49 | Cc1cn([C@H]2C[C@H](OP(=O)(O)OC[C@H]3O[C@@H](n4cc(C)c(=O)[nH]c4=O)C[C@@H]3OP(=O)(O)OC[C@H]3O[C@@H](n4cc(C)c(=O)[nH]c4=O)C[C@@H]3O[PH](O)(O)OC[C@H]3O[C@@H](n4cc(C)c(=O)[nH]c4=O)C[C@@H]3OP(=O)(O)OC[C@H]3O[C@@H](n4cc(C)c(=O)[nH]c4=O)C[C@@H]3OP(=O)(O)OC[C@H]3O[C@@H](n4cc(C)c(=O)[nH]c4=O)C[C@@H]3O)[C@@H](COC[C@@H](CCOc3ccc(-c4nc5c6ccccc6c6ccccc6c5[nH]4)c4ccccc34)OP(=O)(O)O[C@H]3C[C@H](n4ccc(N)nc4=O)O[C@@H]3COP(=O)(O)O[C@H]3C[C@H](n4cc(C)c(=O)[nH]c4=O)O[C@@H]3COP(=O)(O)O[C@H]3C[C@H](n4cc(C)c(=O)[nH]c4=O)O[C@@H]3COP(=O)(O)O[C@H]3C[C@H](n4cc(C)c(=O)[nH]c4=O)O[C@@H]3COP(=O)(O)O[C@H]3C[C@H](n4ccc(N)nc4=O)O[C@@H]3COP(=O)(O)O[C@H]3C[C@H](n4ccc(N)nc4=O)O[C@@H]3COP(=O)(O)O[C@H]3C[C@H](n4ccc(N)nc4=O)O[C@@H]3COP(=O)(O)O[C@H]3C[C@H](n4ccc(N)nc4=O)O[C@@H]3CO)O2)c(=O)[nH]c1=O

The next lines start with the molecule.

Compound | Tm (Nucleic Acid [1]) [°C] | Tm (Nucleic Acid [2]) [°C] | Tm (Nucleic Acid [3]) [°C] | Tm (Nucleic Acid [4]) [°C] | Tm (Nucleic Acid [5]) [°C] | Tm (Nucleic Acid [6]) [°C]
Cc1cn([C@H]2C[C@H](OP(=O)(O)OC[C@H]3O[C@@H](n4ccc(N)nc4=O)C[C@@H]3OP(=O)(O)OC[C@H]3O[C@@H](n4cc(C)c(=O)[nH]c4=O)C[C@@H]3OP(=O)(O)O[C@@H](COCc3ccc(C#Cc4ccc5ccc6cccc7ccc4c5c67)cc3)COC[C@H]3O[C@@H](n4cc(C)c(=O)[nH]c4=O)C[C@@H]3OP(=O)(O)OC[C@H]3O[C@@H](n4cc(C)c(=O)[nH]c4=O)C[C@@H]3O[PH](O)(O)OC[C@H]3O[C@@H](n4cc(C)c(=O)[nH]c4=O)C[C@@H]3OP(=O)(O)OC[C@H]3O[C@@H](n4cc(C)c(=O)[nH]c4=O)C[C@@H]3OP(=O)(O)OC[C@H]3O[C@@H](n4cc(C)c(=O)[nH]c4=O)C[C@@H]3O)[C@@H](COC[C@H](COCc3ccc(C#Cc4ccc5ccc6cccc7ccc4c5c67)cc3)OP(=O)(O)O[C@H]3C[C@H](n4cc(C)c(=O)[nH]c4=O)O[C@@H]3COP(=O)(O)O[C@H]3C[C@H](n4cc(C)c(=O)[nH]c4=O)O[C@@H]3COP(=O)(O)O[C@H]3C[C@H](n4ccc(N)nc4=O)O[C@@H]3COP(=O)(O)O[C@H]3C[C@H](n4ccc(N)nc4=O)O[C@@H]3COP(=O)(O)O[C@H]3C[C@H](n4ccc(N)nc4=O)O[C@@H]3COP(=O)(O)O[C@H]3C[C@H](n4ccc(N)nc4=O)O[C@@H]3CO)O2)c(=O)[nH]c1=O | 38 | 43 | 56.5 | 41 | 38 | –
Cc1cn([C@H]2C[C@H](OP(=O)(O)OC[C@H]3O[C@@H](n4cc(C)c(=O)[nH]c4=O)C[C@@H]3OP(=O)(O)OC[C@H]3O[C@@H](n4cc(C)c(=O)[nH]c4=O)C[C@@H]3O[PH](O)(O)OC[C@H]3O[C@@H](n4cc(C)c(=O)[nH]c4=O)C[C@@H]3OP(=O)(O)OC[C@H]3O[C@@H](n4cc(C)c(=O)[nH]c4=O)C[C@@H]3OP(=O)(O)OC[C@H]3O[C@@H](n4cc(C)c(=O)[nH]c4=O)C[C@@H]3O)[C@@H](COC[C@@H](COCc3ccc(C#Cc4ccc5ccc6cccc7ccc4c5c67)cc3)OP(=O)(O)O[C@H]3C[C@H](n4ccc(N)nc4=O)O[C@@H]3COP(=O)(O)O[C@H]3C[C@H](n4cc(C)c(=O)[nH]c4=O)O[C@@H]3COP(=O)(O)O[C@H]3C[C@H](n4cc(C)c(=O)[nH]c4=O)O[C@@H]3COP(=O)(O)O[C@H]3C[C@H](n4cc(C)c(=O)[nH]c4=O)O[C@@H]3COP(=O)(O)O[C@H]3C[C@H](n4ccc(N)nc4=O)O[C@@H]3COP(=O)(O)O[C@H]3C[C@H](n4ccc(N)nc4=O)O[C@@H]3COP(=O)(O)O[C@H]3C[C@H](n4ccc(N)nc4=O)O[C@@H]3COP(=O)(O)O[C@H]3C[C@H](n4ccc(N)nc4=O)O[C@@H]3CO)O2)c(=O)[nH]c1=O | 30 | 21.5 | 39.5 | 44.5 | – | –
Cc1cn([C@H]2C[C@H](OP(=O)(O)OC[C@H]3O[C@@H](n4cc(C)c(=O)[nH]c4=O)C[C@@H]3OP(=O)(O)OC[C@H]3O[C@@H](n4cc(C)c(=O)[nH]c4=O)C[C@@H]3OP(=O)(O)OC[C@H]3O[C@@H](n4ccc(N)nc4=O)C[C@@H]3OP(=O)(O)OC[C@H]3O[C@@H](n4cc(C)c(=O)[nH]c4=O)C[C@@H]3OP(=O)(O)OC[C@H]3O[C@@H](n4cc(C)c(=O)[nH]c4=O)C[C@@H]3OP(=O)(O)OC[C@H]3O[C@@H](n4cc(C)c(=O)[nH]c4=O)C[C@@H]3O[PH](O)(O)OC[C@H]3O[C@@H](n4cc(C)c(=O)[nH]c4=O)C[C@@H]3OP(=O)(O)OC[C@H]3O[C@@H](n4cc(C)c(=O)[nH]c4=O)C[C@@H]3OP(=O)(O)OC[C@H]3O[C@@H](n4cc(C)c(=O)[nH]c4=O)C[C@@H]3O)[C@@H](COP(=O)(O)O[C@H]3C[C@H](n4ccc(N)nc4=O)O[C@@H]3COP(=O)(O)O[C@H]3C[C@H](n4ccc(N)nc4=O)O[C@@H]3COP(=O)(O)O[C@H]3C[C@H](n4ccc(N)nc4=O)O[C@@H]3COP(=O)(O)O[C@H]3C[C@H](n4ccc(N)nc4=O)O[C@@H]3COP(=O)(O)O[C@H](CO)COCc3ccc(C#Cc4ccc5ccc6cccc7ccc4c5c67)cc3)O2)c(=O)[nH]c1=O | 36 | 20.5 | 44.5 | 53 | 52 | –
Cc1cn([C@H]2C[C@H](OP(=O)(O)OC[C@H]3O[C@@H](n4cc(C)c(=O)[nH]c4=O)C[C@@H]3OP(=O)(O)OC[C@H]3O[C@@H](n4cc(C)c(=O)[nH]c4=O)C[C@@H]3O[PH](O)(O)OC[C@H]3O[C@@H](n4cc(C)c(=O)[nH]c4=O)C[C@@H]3OP(=O)(O)OC[C@H]3O[C@@H](n4cc(C)c(=O)[nH]c4=O)C[C@@H]3OP(=O)(O)OC[C@H]3O[C@@H](n4cc(C)c(=O)[nH]c4=O)C[C@@H]3O)[C@@H](COC[C@@H](CCOc3ccc(-c4ncc[nH]4)c4ccccc34)OP(=O)(O)O[C@H]3C[C@H](n4ccc(N)nc4=O)O[C@@H]3COP(=O)(O)O[C@H]3C[C@H](n4cc(C)c(=O)[nH]c4=O)O[C@@H]3COP(=O)(O)O[C@H]3C[C@H](n4cc(C)c(=O)[nH]c4=O)O[C@@H]3COP(=O)(O)O[C@H]3C[C@H](n4cc(C)c(=O)[nH]c4=O)O[C@@H]3COP(=O)(O)O[C@H]3C[C@H](n4ccc(N)nc4=O)O[C@@H]3COP(=O)(O)O[C@H]3C[C@H](n4ccc(N)nc4=O)O[C@@H]3COP(=O)(O)O[C@H]3C[C@H](n4ccc(N)nc4=O)O[C@@H]3COP(=O)(O)O[C@H]3C[C@H](n4ccc(N)nc4=O)O[C@@H]3CO)O2)c(=O)[nH]c1=O | – | – | 13.5 | – | – | –
